Shown are actives, neighbours in structure and some others; about 2.3% of the full set was active somewhere.
TRPC4 potent: allosterically enhances the mouse TRPC4 cation channel | AID 2227 | hit rate 0.42% among 310,000 | B-score at 10 µM | HEK293 TRPC4beta/mu-opioid, DAMGO EC20, Fluo-4 Ca2+ flux; hits give high values;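 active = B-score of calcium response area above 5 SD of library B-scores, with initial fluorescence ratio within 5 SD of library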
Target sequence (Q9QUQ5 whole entry, looked up): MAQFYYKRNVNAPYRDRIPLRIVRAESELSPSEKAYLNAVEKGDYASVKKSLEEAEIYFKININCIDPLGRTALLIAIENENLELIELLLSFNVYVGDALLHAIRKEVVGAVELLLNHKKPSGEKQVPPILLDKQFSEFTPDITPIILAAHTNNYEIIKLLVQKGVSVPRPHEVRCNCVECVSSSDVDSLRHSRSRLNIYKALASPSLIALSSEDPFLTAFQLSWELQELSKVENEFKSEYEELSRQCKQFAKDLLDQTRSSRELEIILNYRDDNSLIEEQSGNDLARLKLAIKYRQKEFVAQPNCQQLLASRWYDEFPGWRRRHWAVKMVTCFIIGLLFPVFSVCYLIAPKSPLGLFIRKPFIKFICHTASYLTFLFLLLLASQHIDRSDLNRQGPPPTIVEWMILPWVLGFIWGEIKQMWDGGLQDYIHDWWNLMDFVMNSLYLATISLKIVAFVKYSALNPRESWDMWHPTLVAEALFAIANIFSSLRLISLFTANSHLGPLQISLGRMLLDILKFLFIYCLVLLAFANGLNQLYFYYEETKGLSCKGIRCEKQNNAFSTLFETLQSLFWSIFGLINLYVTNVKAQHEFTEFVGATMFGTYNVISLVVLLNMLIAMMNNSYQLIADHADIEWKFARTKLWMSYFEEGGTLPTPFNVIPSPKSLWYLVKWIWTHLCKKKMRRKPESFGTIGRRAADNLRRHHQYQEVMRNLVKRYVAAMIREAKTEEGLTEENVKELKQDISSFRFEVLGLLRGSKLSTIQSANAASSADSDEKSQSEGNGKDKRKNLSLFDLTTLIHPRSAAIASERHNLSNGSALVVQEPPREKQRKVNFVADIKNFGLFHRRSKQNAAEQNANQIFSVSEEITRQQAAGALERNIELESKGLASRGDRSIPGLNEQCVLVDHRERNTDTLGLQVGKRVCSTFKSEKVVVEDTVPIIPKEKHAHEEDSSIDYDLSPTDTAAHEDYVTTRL
TRPC4 agonist: opens the mouse TRPC4 cation channel; Q9QUQ5; HEK293 TRPC4beta/mu-opioid, Fluo4 calcium fluorescence; hits give high values; B-score at 10 µM; hit rate 0.49% among 310,000;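 active = B-score above 5 SD of library B-scores, and initial fluorescence ratio not above library mean plus 5 SD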;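 also: positive B-score marks a calcium rise read as TRPC4 activation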
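Technique: kinetic Fluo4 calcium fluorescence; Test system: TRPC4beta and mu-opioid receptor HEK293 stable cells; Measure: B-scored integrated calcium fluorescence ratio; Benchmarks: low control buffer alone, high control maximal DAMGO; Schedule: 45 min room-temperature Fluo4 loading, 110 s read.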
TRPC6 act: activators of mouse TRPC6 channel; Q61143; HEK293-TRPC6 membrane potential dye fluorescence; hits give high values; AID 2550; hit rate 0.13% among 310,000; B-score at 10 µM;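 active = B-score of the integrated fluorescence ratio above library mean plus 3 SD, and starting fluorescence ratio within library mean plus 5 SD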;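 also: higher score means more depolarization so channel activation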
TRPC6 inh: inhibitors of mouse TRPC6 channel; Q61143; HEK293-TRPC6, membrane potential dye, ACh-evoked depolarization; hits give low values; B-score at 10 µM; hit rate 1.1% among 310,000; AID 2553;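 active = B-score under library mean minus 3 SD, initial fluorescence not abnormally high, positive integrated signal ratio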;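 also: B-score derived from integrated fluorescence ratio over the kinetic read; more negative B-score means stronger inhibition of depolarization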
TRPC4 block: inhibitors of mouse TRPC4 channel; HEK293 TRPC4beta/mu-opioid, DAMGO-evoked Fluo4 calcium flux; hits give low values; AID 2247; hit rate 0.39% among 300,000; B-score at 10 µM; Q9QUQ5;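 active = B-score over 3 SD under the library average, no early fluorescence shift, positive overall ratio signal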
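System: stable TRPC4beta/mu-opioid receptor HEK293 cells; Dosing: single-point compound dosing; Measured by: Fluo4 Ca2+ flux fluorescence; Read-out basis: per-well B score of integrated baseline-normalized Fluo4 ratio.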
TRPC4 sel inh 2: mouse TRPC4 off-target activity of TRPC6 inhibitors, second screen | shares compounds with TRPC6 inh | HEK293 TRPC4/MOR, membrane potential dye fluorescence; channel activated by saturating DAMGO dose | inhibition, % at 10 µM | hit rate 42% among 920;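 active = compounds whose fluorescence signal differed from control wells by over 3 SD, either direction, in both duplicate plates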
TRPC4 spec: tests whether TRPC6 inhibitors also affect mouse TRPC4. shares compounds with TRPC6 inh. hit rate 61% among 920. AID 2777. HEK293 TRPC4/mu-opioid, membrane potential fluorescence. activity change, negative = inhibition, % at 10 µM;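 active = rise or fall in signal beyond 3 SD of buffer-only wells in both replicate plates, either sign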;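 also: integrated kinetic ratio of fluorescence range over baseline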
HEK293 MPD ctr 2-1: second check of TRPC6 inhibitor effects in parental HEK293 cells; shares compounds with TRPC6 inh; parental HEK293 membrane potential dye fluorescence; maximal acetylcholine challenge after compound addition; signal change vs control, % at 10 µM; hit rate 31% among 920;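 active = membrane potential signal moving either way by over 3 SD of the maximum-effect control, in both duplicate plates, meaning non-specific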
HEK293 MPD ctr-1: checks TRPC6 inhibitor effects in parental HEK293 cells; shares compounds with TRPC6 inh; membrane potential signal change, % at 10 µM; hit rate 60% among 920; parental HEK293 membrane potential dye fluorescence; AID 2780;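 active = membrane potential signal shifting up or down by more than 3 SD of buffer-only wells, on both duplicate plates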
HEK293 MPD ctr-2: counter-screen for TRPC6 modulators: effect in parental HEK293 cells; membrane potential signal change, % at 10 µM; shares compounds with TRPC6 inh; membrane potential dye fluorescence; AID 488924; hit rate 51% among 2,400;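 active = membrane potential signal moves up or down beyond 5 SD from buffer-only wells, on both duplicate plates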
HEK293 MPD ctr 2-2: second check of TRPC6 modulator effects in parental HEK293 cells; membrane potential dye fluorescence; after compound, maximal acetylcholine stimulation; inhibition, % at 10 µM; shares compounds with TRPC6 inh; hit rate 14% among 2,400; AID 488926;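 active = membrane potential signal drops by more than 5 SD from the mean control signal, in both duplicate plates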
TRPC4 ctr mod: selectivity of TRPC6 modulators against mouse TRPC4. HEK293 TRPC4/mu-opioid, membrane potential fluorescence. shares compounds with TRPC6 inh. percent change from control (negative = decrease, positive = increase), % at 10 µM. hit rate 69% among 2,400;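 active = membrane potential signal moved up or down beyond 5 SD of buffer control wells, in both duplicate plates, actives on both sides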
TRPC4 ctr inh 2: second check of whether TRPC6 modulators also affect mouse TRPC4 | HEK293 TRPC4/mu-opioid, membrane potential dye fluorescence; stimulated with maximal-effect DAMGO | shares compounds with TRPC6 inh | inhibition, % at 10 µM | hit rate 55% among 2,400;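 active = drop in membrane potential signal beyond 5 SD of the control wells in both duplicate plates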;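 also: TRPC4 counter screen for TRPC6 hits run under conditions tuned for TRPC6 not TRPC4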
TRPC6 block conf: mouse TRPC6 inhibitor confirmation. HEK293-TRPC6, membrane potential dye, ACh-evoked depolarization. hit rate 43% among 3,300. shares compounds with TRPC6 inh. inhibition, % at 10 µM;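 active = fluorescence ratio falls more than 5 SD below the full-stimulation control mean, in both duplicate runs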;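 also: integrated fluorescence ratio of peak minus minimum over baseline after agonist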
TRPC6 act conf: mouse TRPC6 activator confirmation; hit rate 11% among 2,800; AID 488961; activation, % at 10 µM; shares compounds with TRPC6 inh; HEK293-TRPC6 membrane potential dye fluorescence, FDSS;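 active = ratio signal rise beyond 5 SD above unstimulated control wells' mean, seen in both duplicate runs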
Large screens that a line does not name were inactive (follow-up assays come after a bar, where shown); ! = not active in a repeat.

CNC(=S)N(Cc1cc2cc(OC)c(OC)cc2[nH]c1=O)C1CCCC1	none
CCN(CC)Cc1cc(Nc2ccnc3cc(Cl)ccc23)ccc1O	TRPC6 inh -5.7! | HEK293 MPD ctr-2 -184% | HEK293 MPD ctr 2-2 inactive | TRPC4 ctr mod -34% | TRPC4 ctr inh 2 52% | TRPC6 block conf inactive | TRPC6 act conf inactive
CC(=O)c1ccc(NC(=O)Nc2ccncc2)cc1	TRPC4 agonist 43, TRPC6 inh -5.22, TRPC4 block -6 | HEK293 MPD ctr-2 -142.5% | HEK293 MPD ctr 2-2 73.5% | TRPC4 ctr mod -11.5% | TRPC4 ctr inh 2 52.0% | TRPC6 block conf 48.0% | TRPC6 act conf inactive
O=C(CSc1nc2c(c(=O)n1-c1ccc(Br)cc1)SCC2)NCC1CCCO1 (stereo not given)	TRPC6 inh -5 | HEK293 MPD ctr-2 108% | HEK293 MPD ctr 2-2 inactive | TRPC4 ctr mod 25% | TRPC4 ctr inh 2 32% | TRPC6 block conf 51%
Cc1ccc(N2CC(O)(c3cccs3)[N+]3=C2CCCC3)cc1 (stereo not given)	TRPC6 inh -5.2 | HEK293 MPD ctr-2 104% | HEK293 MPD ctr 2-2 inactive | TRPC4 ctr mod 16% | TRPC4 ctr inh 2 38% | TRPC6 block conf inactive
CCc1cc(-c2n[nH]c(=S)n2-c2ccccc2C)cs1	none
CCn1c(=N)n(CC(O)c2ccccc2)c2ccccc21 (stereo not given)	none
COc1cccc(CNC(=O)CSCc2cnn(-c3ccccc3)c2-n2cccc2)c1	none
O=C(O)c1ccc(CN2C(=O)CSC2=S)cc1	none
CCNC(=O)n1nccc1C(C)Oc1cccc(C(F)(F)F)c1 (stereo not given)	none
O=C(CNC(=O)c1ccc(Cl)c([N+](=O)[O-])c1)OCN1C(=O)c2ccccc2C1=O	none
COc1ccc(-n2c(SCC(=O)O)nc3sc4c(c3c2=O)CCCC4)cc1	none
CCCCOc1ccc(C2=CSC3=NCCN23)cc1[N+](=O)[O-]	TRPC6 inh -5.1 | HEK293 MPD ctr-2 -75% | HEK293 MPD ctr 2-2 inactive | TRPC4 ctr mod -20% | TRPC4 ctr inh 2 44% | TRPC6 block conf 44% | TRPC6 act conf inactive
CC(=O)N1CCN(CC(=O)Nc2ccccc2Sc2ccccc2)CC1	none
CC(=O)Nc1ccc(S(=O)(=O)N2CCN(c3cc(C)nc4ccccc34)CC2)cc1	TRPC6 inh -7.8 | HEK293 MPD ctr-2 -267% | HEK293 MPD ctr 2-2 inactive | TRPC4 ctr mod -45% | TRPC4 ctr inh 2 70% | TRPC6 block conf 46% | TRPC6 act conf inactive
O=C(CSc1nnnn1C1CCCCC1)Nc1ccc(F)cc1	none
CCOC(=O)N1CCN(C(=O)COc2ccc3ccccc3c2Br)CC1	TRPC6 inh -6.6 | HEK293 MPD ctr-2 inactive | HEK293 MPD ctr 2-2 inactive | TRPC4 ctr mod 12% | TRPC4 ctr inh 2 inactive | TRPC6 block conf inactive
CC(NCc1ccc(N(C)C)cc1)C1CC2CCC1C2 (stereo not given)	TRPC6 inh -6.55 | HEK293 MPD ctr-2 231.0% | HEK293 MPD ctr 2-2 70.0% | TRPC4 ctr mod 51.0% | TRPC4 ctr inh 2 60.5% | TRPC6 block conf 77.0%
CCOc1ccc(S(=O)(=O)N2CCCCC2)cc1NC(=O)C1CSC2(C)CCC(=O)N12 (stereo not given)	TRPC6 act 12, TRPC6 inh -8.3 | HEK293 MPD ctr-2 152% | HEK293 MPD ctr 2-2 inactive | TRPC4 ctr mod 33% | TRPC4 ctr inh 2 inactive | TRPC6 block conf 68% | TRPC6 act conf 106%
Nc1ccccc1C(=O)NCc1ccc(Cl)cc1	none
COc1ccc2[nH]cc(/C=C/c3cc[n+](C)cc3)c2c1	none
COC/C=C/C1=CC2=CC(=O)C(C)(OC(=O)c3cnc4ccccc4n3)C(=O)C2=CN1c1cccc(C#N)c1 (stereo not given)	none
Cc1ccccc1CCN(C(=O)c1csnn1)C(C(=O)NC1CCCC1)c1ccncc1 (stereo not given)	none
CCOC(=O)C1=C(C)N(C)C(=S)NC1c1ccccc1 (stereo not given)	none
C=CCn1c(=N)n(CC(=O)c2ccc(Br)s2)c2ccccc21	TRPC6 inh -8 | TRPC4 sel inh 2 13% | TRPC4 spec 17% | HEK293 MPD ctr 2-1 inactive | HEK293 MPD ctr-1 inactive | TRPC6 block conf 65% | TRPC6 act conf inactive
COc1ccc(C(CNC(=O)c2cncc(Br)c2)N(C)C)cc1 (stereo not given)	none (no result: TRPC4 block)
COc1ccc(-n2c(SCCNCCO)nc3sc4c(c3c2=O)CCCC4)cc1	TRPC6 inh -5.2 | HEK293 MPD ctr-2 -142% | HEK293 MPD ctr 2-2 inactive | TRPC4 ctr mod -34% | TRPC4 ctr inh 2 74% | TRPC6 block conf 52% | TRPC6 act conf inactive
Cc1oc(-c2ccc(Cl)cc2)nc1CN1CCC(C(=O)N2CCc3ccccc3C2)CC1	TRPC4 potent 15, TRPC6 act 14 | HEK293 MPD ctr-2 202% | HEK293 MPD ctr 2-2 inactive | TRPC4 ctr mod 32% | TRPC4 ctr inh 2 62% | TRPC6 block conf inactive | TRPC6 act conf 80%
CCCCN1C(=O)N(c2ccccc2Cl)C(C)(O)CC1(C)C (stereo not given)	none
CCc1c(C)nc2c(-c3ccccc3OC)c(C)[nH]n2c1=O	none

Assay outcomes deposited in PubChem BioAssay by Johns Hopkins Ion Channel Center.
